# Assay results published in publication PMC4657471 (Pest Management Science, 2014).
# Like-named read-outs stand apart in the source and are kept apart here.
# What was measured:
# [1] = tested on: lettuce aphids (Nasonovia ribisnigri); assay: Field trials against lettuce aphids; assay type: in vivo; settings: seven lettuce field trials, foliar spray, rate g ha^−1: flupyradifurone 125, pymetrozine 200, thiacloprid 96, spirotetramat 75; for Efficacy (%) 6–10 DAA: 6–10 days after application; for Efficacy (%) 13–15 DAA: 13–15 days after application
# How it was run: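 Seven lettuce field trials in the EU maritime zone, each including commercial formulated standard insecticides for comparison. Treatments were replicated 3–4 times per trial, with aphid infestations above economic threshold levels. Efficacy was assessed at various intervals after spraying by scoring surviving aphids.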
# Honey bee [2] = assay: Honey bee long-term field studies in oilseed rape; assay type: in vivo; settings: 205 g AI ha^−1 in oilseed rape, full bloom and bees actively foraging
# Myzus persicae = assay: Speed of action: suppression of aphid honeydew excretion on oilseed rape; assay type: in vivo; settings: SL200, 75 g AI ha^−1 foliar on oilseed rape
# How it was run: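 Susceptible M. persicae (strain NS): 100 aphids per plant on the abaxial leaf side of […] oilseed rape (six leaves). Sprayed 50 cm above the canopy with a track sprayer at 75 g AI ha−1 SL200 in 300 L ha−1 water; water controls; two replicates; 22 °C, 60–70% RH. Filter papers under the leaves were changed every 30 min up to 240 min and stained with ninhydrin; honeydew spot area was expressed as suppression relative to preapplication.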
# [3] = Reproductive and developmental toxicity; settings: technical flupyradifurone
# [4] = Aquatic invertebrate acute toxicity; settings: Daphnia, in vivo
# Honey bee [5] = assay: Honey bee foliage residue test; assay type: in vivo; settings: at 205 g ha^−1
# [6] = tested on: tomato plants (Solanum lycopersicum L.); assay: Plant uptake and translocation by phosphor imaging; settings: [14C]-labelled, SL200; tomato plants harvested 1 day after soil drench
# How it was run: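 Test compound was [pyridinylmethyl-14C]-labelled in SL200 and drenched at 24 mg AI plant−1 onto 21-day-old tomato in 5 L pots of sandy loam at 80–90% water-holding capacity. Plants were kept at 21/16 °C day/night with 14 h light and 60–70% RH. Shoots were cut at the soil surface, pressed, dried 24 h at 50 °C and exposed 6 days to phosphor imaging plates.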
# Honey bee [7] = assay: Honey bee acute oral toxicity; assay type: in vivo; settings: technical flupyradifurone
# Bemisia tabaci = assay: Whitefly adult leaf-dip bioassay; assay type: in vivo; settings: for mortality at 16 µg/mL: Bemisia tabaci
# How it was run: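 Adult B. tabaci, including neonicotinoid-resistant biotype B (Unai, Brazil, 2009). Cotton leaf discs (3.5 cm) were dipped 5 s in solutions made up in 0.02% Triton X-100, with diluent alone for controls. Discs were air-dried and laid on 12 g L−1 agar under ventilated lids. Three replicates per concentration, 20–30 females each, held at 22–24 °C; adult mortality scored after 72 h.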
# Mutagenicity = settings: technical flupyradifurone
# B. tabaci CYP6CM1 = assay: Metabolism of insecticides by recombinant CYP6CM1 microsomes; assay type: in vitro ADME, Bemisia tabaci; settings: 20 µM insecticide; 4 h at 30 °C; NADPH-regenerating system; UPLC-MS
# How it was run: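 B. tabaci CYP6CM1 and Drosophila NADPH CPR were baculovirus-expressed in Sf9 cells and run as microsomes (0.2 mg mL−1 total protein) in 0.1 M K-phosphate. Regenerating system: 1.3 mM NADP+, 3.3 mM glucose-6-phosphate, 3.3 mM MgCl2, 0.4 U mL−1 G6PDH. Insecticide 20 µM, 30 °C, 4 h, triplicates, no-NADPH control. Quenched with acetonitrile (50% final), centrifuged, parent loss measured by UPLC–MS/MS in positive ion mode.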
# Honey bee [8] = assay: Honey bee acute contact toxicity; assay type: in vivo; settings: technical flupyradifurone
# Bumblebee = Bumblebee acute contact toxicity; assay type: in vivo; settings: technical flupyradifurone
# Carcinogenicity = settings: technical flupyradifurone
# Fish acute toxicity = settings: rainbow trout, in vivo
# [9] = tested on: endogenously expressed insect nAChRs; assay: Whole-cell voltage clamp electrophysiology on isolated neurons; assay type: cell-based, Spodoptera frugiperda; settings: for relative agonist efficacy: relative to the amplitude elicited by 1 mM of acetylcholine, holding potential −70 mV
# Aquatic plant toxicity = settings: algae, in vivo
# Skin irritation = settings: technical flupyradifurone
# rat [10] = assay: Acute inhalation toxicity; assay type: in vivo; settings: technical flupyradifurone
# rat [11] = assay: Acute dermal toxicity; assay type: in vivo; settings: technical flupyradifurone
# Earthworm (Eisenia) = assay: Earthworm 14 day toxicity; assay type: in vivo
# Eye irritation = settings: technical flupyradifurone
smiles,measurement,setting,value
"O=C1C=C(N(Cc2ccc(Cl)nc2)CC(F)F)CO1 [Flupyradifurone, 4-{[(6-Chloropyridine-3-yl)methyl] (2,2-difluoroethyl)amino}furan-2 (5H)-one]",Efficacy (%) 6–10 DAA,[1],96%
same,Efficacy (%) 13–15 DAA,[1],83%
same,Honey bee long-term field studies,Honey bee [2],No adverse effects
same,time to feeding (honeydew excretion) stop after spray application,Myzus persicae; aphids on abaxial leaf side,≤ 2 h
same,aphid mortality two days after application,Myzus persicae; data not shown,all aphids were dead
same,Reproductive and developmental toxicity,[3],No concern
same,EC50,[4],> 77.6 µg/mL
same,Honey bee foliage residue,Honey bee [5],No effects at 205 g ha^−1
same,root uptake and distribution after drench application,[6],fast root uptake
same,Honey bee acute oral LD50,Honey bee [7],1200 ng bee^−1
same,mortality at 16 µg/mL,Bemisia tabaci; read-out: adult mortality,50%
same,mortality at 16 µg/mL,Bemisia tabaci; read-out: nymph mortality,100%
same,Mutagenicity,Mutagenicity,Not a mutagen
same,degradation of parent compound by CYP6CM1 microsomes,B. tabaci CYP6CM1,not depleted at all
same,Honey bee acute contact LD50,Honey bee [8],>100 µg bee^−1
same,Bumblebee acute contact LD50,Bumblebee,>100 µg bee^−1
same,Carcinogenicity,Carcinogenicity,Not a carcinogen
same,LC50,Fish acute toxicity,> 74.2 µg/mL
same,type of action on nAChRs,[9]; isolated S. frugiperda neurons,partial agonist
same,relative agonist efficacy,[9],0.56
same,EC50,Aquatic plant toxicity,> 80 µg/mL
same,Skin irritation,Skin irritation,Non-irritant
same,"Acute inhalation toxicity, rat LC50",rat [10],>4671 mg m^−3
same,"Acute dermal toxicity, rat LD50",rat [11],>2000 mg kg^−1 body weight
same,Earthworm (Eisenia) 14 day LC50,Earthworm (Eisenia),193 mg kg^−1 dry weight soil
same,Eye irritation,Eye irritation,Non-irritant
"O=[N+]([O-])NC1=NCCN1Cc1ccc(Cl)nc1 [Imidacloprid, imidacloprid, reference compound]",response of adult females,"Bemisia tabaci; B. tabaci B-type strain (Unai, Brazil), concentrations of 1000 mg L^−1",do not respond at all
same,degradation of parent compound by CYP6CM1 microsomes,B. tabaci CYP6CM1,23 ± 1%
same,relative agonist efficacy,[9],0.15
"CC1=NNC(=O)N(/N=C/c2cccnc2)C1 [Pymetrozine, pymetrozine]",Efficacy (%) 6–10 DAA,[1],79%
same,Efficacy (%) 13–15 DAA,[1],57%
same,degradation of parent compound by CYP6CM1 microsomes,B. tabaci CYP6CM1,70 ± 6%
"CCOC(=O)OC1=C(c2cc(C)ccc2C)C(=O)N[C@]12CC[C@@H](OC)CC2 [Spirotetramat, spirotetramat]",Efficacy (%) 6–10 DAA,[1],90%
same,Efficacy (%) 13–15 DAA,[1],98%
same,degradation of parent compound by CYP6CM1 microsomes,B. tabaci CYP6CM1,not depleted at all
"N#C/N=C1\SCCN1Cc1ccc(Cl)nc1 [Thiacloprid, thiacloprid]",Efficacy (%) 6–10 DAA,[1],88%
same,Efficacy (%) 13–15 DAA,[1],72%
CC(c1ccc(C(F)(F)F)nc1)S(C)(=O)=NC#N (centres unmarked) [sulfoxaflor],degradation of parent compound by CYP6CM1 microsomes,B. tabaci CYP6CM1,not depleted at all
